Screening results deposited in PubChem by several laboratories.
Rev-erbA mod: modulators of human Rev-erb alpha DNA binding. P20393. Rev-erbα–FITC-DNA binding, fluorescence polarization, 90 min. 0.79% of 370,000 active. activity, % at 10 µM;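 active means activity above about 14%, limit read from the data; passing the limit was not always enough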
MC4R antag cAMP: human MC4R antagonism in cAMP assay. MC4R-expressing cells, MTII-stimulated cAMP, LANCE TR-FRET. AID 540295. 0.48% of 360,000 active. inhibition, % at 6.5 µM. P32245;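 active means inhibition above its plate's cutoff, the mean of tested wells on that plate plus 3 SD, cut at about 29% in these data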
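Assay system: U2OS cells stably expressing human melanocortin 4 receptor (MC4R) / Dosing: 6.5 µM / Timing: compound 30 min, challenge 1 h, detection 1 h / Measured by: Eu-cAMP/anti-cAMP TR-FRET, emission 671 nm / Replicates: singlicate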
MC4R barr agon: activates human MC4R beta-arrestin recruitment. P32245. U2OS MC4R beta-arrestin complementation, luminescence; percent of melanotan II response, DMSO zero. activation, % at 8.9 µM. 0.98% of 360,000 active;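 active means activation above a per-plate cutoff, the mean activation of sample wells on that plate plus 3 SD, cut at about 8% in these data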
NR2E3 ag-1: NR2E3 (human) agonism | GST-NR2E3/biotin-RetCOR TR-FRET, 1536-well | inhibition of corepressor binding, % at 4.78 µM | 0.12% of 320,000 active;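 active means percent inhibition above the cutoff of mean plus 3 SD of all tested compounds, set per screening campaign, cut at about 20% in these data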
Target sequence (Q9Y5X4 whole entry, looked up): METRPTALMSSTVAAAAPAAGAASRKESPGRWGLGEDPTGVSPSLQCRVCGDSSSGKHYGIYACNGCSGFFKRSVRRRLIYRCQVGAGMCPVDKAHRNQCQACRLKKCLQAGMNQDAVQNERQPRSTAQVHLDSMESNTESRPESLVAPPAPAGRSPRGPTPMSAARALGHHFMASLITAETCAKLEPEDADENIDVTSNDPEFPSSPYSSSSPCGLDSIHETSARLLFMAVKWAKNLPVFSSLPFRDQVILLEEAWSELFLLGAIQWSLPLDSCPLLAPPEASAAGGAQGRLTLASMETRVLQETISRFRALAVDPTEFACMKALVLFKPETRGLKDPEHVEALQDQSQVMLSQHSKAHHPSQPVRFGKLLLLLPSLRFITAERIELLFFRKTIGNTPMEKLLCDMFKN
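Material: NR2E3–RetCOR corepressor complex | Quantity: 1.35 nM GST-tagged NR2E3 final | Schedule: 5 h at 4 °C | Replication: Singlicate compound wells | Reagent: RetCOR corepressor, biotinylated, 7 nM | Controls: Biotin wells as high control, 0.6% DMSO wells as low control | Signal: TR-FRET, Eu(K)-anti-GST donor, streptavidin-D2 acceptor, ex 340, em 617/671 nm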
NR2E3 ag-2: activates human NR2E3 receptor; Q9Y5X4; CHO-S Gal4-NCOR/VP16-NR2E3 two-hybrid, luciferase; inhibition of corepressor binding, % at 3.98 µM; 0.35% of 360,000 active; AID 602229;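 active means inhibition above the mean of all tested compounds plus 3 SD, cut at about 70% in these data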;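 further: higher means lower luciferase signal from less NR2E3 corepressor binding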
PG9 binder: binds the HIV-1 gp120 antibody PG9. TR-FRET gp120-PG9 antibody binding. inhibition, % at 6.7 µM. 0.43% of 360,000 active; in the data active means inhibition above about 8.5%
MC4R barr ag: human MC4R beta-arrestin agonism confirmation; shares compounds with MC4R barr agon; U2OS MC4R beta-arrestin recruitment, luminescence; scaled DMSO 0%, Melanotan II 100%; activation, % at 8.9 µM; 31% of 2,400 active; AID 602192;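 active means mean activation across replicates above the hit cutoff set in the earlier primary screen, cut at about 8% in these data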
MOR-DOR barr ag: activates mu-delta opioid heterodimer, MC4R agonist counter-screen. AID 602194. 5.8% of 2,400 active. activation, % at 9.2 µM. U2OS PathHunter beta-arrestin, beta-gal luminescence; percent of deltorphin B response, DMSO zero. shares compounds with MC4R barr agon;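 active means mean activation across replicates exceeds the hit threshold derived in the earlier primary screen, cut at about 18% in these data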
A number is an active result; - = inactive; . = not tested or not shown. Only some compounds are listed: those with a hit (about 2.7% of all), similar ones and a draw of the others.

SMILES	Rev-erbA mod	MC4R antag cAMP	MC4R barr agon	NR2E3 ag-1	NR2E3 ag-2	PG9 binder	MC4R barr ag	MOR-DOR barr ag
COc1ccc(-n2c(COc3cccc4ccccc34)nnc2SCC(=O)NCc2ccco2)cc1	-	-	-	-	-	-	.	.
Cc1c(-c2ccccc2)nc(N)c(C#N)c1-c1ccco1	-	-	11.8	-	-	-	-	-
O=C(c1cnc2ccc3ccccc3c2c1)c1cc(F)ccc1O	-	-	22	-	-	-	-	-
Cc1nc(NC(=O)c2cc3ccccc3o2)ccc1Br	-	-	11	-	-	-	-	-
CCc1ccc(CCC(=O)Nc2sc3c(c2C#N)CCCC3)o1	-	-	-	-	-	-	.	.
CCN(CC)S(=O)(=O)c1ccc(C)c(NC(=O)COc2ccc(Cl)cc2Br)c1	-	-	9.7	-	-	-	28.9	39.9
CCN(CC)CCN1C(=O)C(=O)/C(=C(/O)c2ccc(OC(C)C)cc2)C1c1ccncc1 (centres undefined)	-	-	-	-	-	-	.	.
Cc1cccc(NC(=O)C2C3CCC4C(CCC32)C4(Cl)Cl)c1 (centres undefined)	-	-	13	-	-	-	-	-
Cc1cc(C(O)c2ncc(-c3ccc(Oc4ccccc4)cc3)[nH]2)ccc1F (centres undefined)	-	-	12	.	-	-	-	-
O=C1CCC(C(=O)OCC(=O)c2ccccc2)N1 (centres undefined)	-	-	-	-	-	-	.	.
N/C(Cc1ccc(Cl)cc1)=N\OC(=O)c1cccc2ccccc12	-	-	10.6	-	-	-	11.5	-
CCN1CCN(c2ccc(NC(=O)c3ccc(Br)o3)cc2)CC1	-	-	-	.	-	-	.	.
C=C(C)COc1ccc(-c2n[nH]c(C)c2Oc2ccccc2OC)c(O)c1	-	-	12	-	-	-	-	-
Cc1ccc(/C=C/C(=O)Nc2nnc(SCc3ccc(C#N)cc3)s2)o1	-	-	51	-	-	-	-	-
O=C(Nc1ccc2oc(-c3ccncc3)nc2c1)c1ccc2c(c1)OCCO2	-	-	23	-	-	-	12	-
CCOC(=O)CCCN1CC(O)=C(c2nc(-c3ccc(Cl)cc3)cs2)C1=N	-	-	22.6	-	-	-	-	-
CCCCc1nnc(NC(=O)CSc2nc(O)c(-c3ccccc3)c(=O)[nH]2)s1	-	-	-	-	-	-	.	.
Cc1ccc2cc(/C=N/NC(=O)[C@H]3C[C@@H]3c3ccccc3)c(Cl)nc2c1	-	-	24	-	-	-	-	-
O=S(=O)(c1cccc(F)c1)N1CCCN(c2ccc(C(F)(F)F)cn2)CC1	-	-	-	-	-	-	.	.
COc1ccc(-c2nc3c(Br)c(N)c(Br)cc3o2)cc1	-	-	11	-	-	.	-	-
Cc1cc(C)cc(OCC(=O)Nc2nc(-c3ccccn3)cs2)c1	-	-	12	.	-	-	-	-
COc1cc(C2C(C(=O)c3cccs3)=C(O)C(=O)N2c2cc(C)on2)ccc1O (centres undefined)	-	-	-	-	-	-	.	.
CCN(CC)CCCN=Cc1c(-c2ccccc2)[nH]n(-c2nc3ccccc3s2)c1=O	-	-	-	-	-	-	.	.
CC(=O)N(C)c1nnc(-c2ccccn2)s1	-	-	-	-	-	-	.	.
CC(C)C(=O)N1CCCC1(C)C(=O)Nc1cccc(Oc2ccccc2)c1 (centres undefined)	-	-	-	.	-	-	.	.
SMILES	Rev-erbA mod	MC4R antag cAMP	MC4R barr agon	NR2E3 ag-1	NR2E3 ag-2	PG9 binder	MC4R barr ag	MOR-DOR barr ag
O=S(=O)(Nc1ccc(-n2cccc2)cc1)c1ccc(Cl)cc1Cl	-	-	11	-	-	-	-	-
COc1cc(OC)c(N(C)S(=O)(=O)c2cccc(C(=O)OCC(=O)N3CCOCC3)c2)cc1Cl	-	-	-	.	-	-	.	.
Cc1ccc(C(=O)NNC(=O)c2ccc(S(=O)(=O)N3CCOCC3)cc2)cc1	-	-	-	-	-	-	.	.
Cc1cc(C)c2nc(Nc3nc(-c4ccccc4)cc(=O)[nH]3)nc(C)c2c1	-	-	26.9	-	-	-	16.5	-
CCOc1ccc(CN2CCN(CC(O)Cn3c4ccccc4c4ccccc43)CC2)cc1 (centres undefined)	-	-	-	-	-	-	.	.
CC(C)NC(=O)N(C)C[C@H]1Oc2ccc(NS(=O)(=O)c3ccc(F)cc3)cc2C(=O)N([C@H](C)CO)C[C@@H]1C	-	-	-	.	-	-	.	.
Cc1ccc(C(=O)Nc2c(C)cc(-c3ccc(Cl)cc3)oc2=O)cc1	-	-	19	-	-	-	-	-
O=C(CSc1nnnn1-c1ccc(F)cc1)Nc1nc2ccccc2s1	-	-	31	-	-	-	-	-
CN(C)c1ccc(P(=O)(Nc2ccc([N+](=O)[O-])cc2)N2CCOCC2)c(NC(=O)c2cccs2)c1 (centres undefined)	-	-	-	-	-	-	.	.
CN(Cc1ccon1)Cc1cn(C)nc1-c1ccc2c(c1)OCCO2	-	-	-	-	-	-	.	.
COc1ccccc1CNCCS(=O)(=O)NCc1ccccc1OC	-	-	-	.	-	-	.	.
Cc1noc(C)c1CSCC(=O)N1CCN(c2ccc(F)cc2)CC1	-	-	-	-	-	-	.	.
NNC(=O)CNc1ccccc1Cl	-	-	-	-	-	-	.	.
Cc1sc(NC(=O)c2cccs2)c(C(N)=O)c1C	-	-	-	-	-	-	.	.
CCOC(=O)c1cc(-c2ccccc2)n(CC(=O)Nc2cc(OC)cc(OC)c2)c1C	-	-	-	-	-	-	.	.
COc1ccc(-c2nc(=S)c3ccc4ccccc4c3[nH]2)cc1	-	-	12.3	.	-	-	-	-
O=CNc1cc(-c2ccsc2)cn2c(-c3ccccc3)cnc12	-	-	32	.	-	-	35	-
CC(C(=O)Nc1ccccn1)c1ccccc1 (centres undefined)	-	-	-	.	-	-	.	.
COc1ccc(C(=O)c2ccc(-c3ccc(OC)cc3)nc2)cc1	-	-	-	.	-	-	.	.
COc1ccc(-c2cc(-c3ccccc3)nc(Cl)n2)cc1OC	-	-	12.7	-	-	-	-	-
Cc1ccccc1C(=O)N[C@H](C(=O)Nc1ccc(Cl)c(Cl)c1)C(C)C	-	-	17	-	-	-	-	-
COc1ccc2[nH]cc(CCNS(=O)(=O)c3ccc(F)cc3)c2c1	-	-	-	-	-	-	.	.
COc1cccc(-c2nc(NCc3ccccc3)c3ccccc3n2)c1O	-	-	18.3	-	-	-	-	-
N#Cc1cc2c(nc1SCc1cccnc1)CCCCC2	-	-	-	-	-	-	.	.
O=Cc1[nH]c2ccccc2c1N(C(=O)CCl)c1ccc([N+](=O)[O-])cc1	-	-	-	-	-	-	.	.
